Assay results pooled from the literature.
Each line is one published result; the experiments were not run side by side.
Target: Inhibitor of nuclear factor kappa-B kinase subunit epsilon (IKBKE, Homo sapiens, UniProt Q14164)
Observed: enzyme activity
Mode: inhibitor
One construct used (Q14164 1-716): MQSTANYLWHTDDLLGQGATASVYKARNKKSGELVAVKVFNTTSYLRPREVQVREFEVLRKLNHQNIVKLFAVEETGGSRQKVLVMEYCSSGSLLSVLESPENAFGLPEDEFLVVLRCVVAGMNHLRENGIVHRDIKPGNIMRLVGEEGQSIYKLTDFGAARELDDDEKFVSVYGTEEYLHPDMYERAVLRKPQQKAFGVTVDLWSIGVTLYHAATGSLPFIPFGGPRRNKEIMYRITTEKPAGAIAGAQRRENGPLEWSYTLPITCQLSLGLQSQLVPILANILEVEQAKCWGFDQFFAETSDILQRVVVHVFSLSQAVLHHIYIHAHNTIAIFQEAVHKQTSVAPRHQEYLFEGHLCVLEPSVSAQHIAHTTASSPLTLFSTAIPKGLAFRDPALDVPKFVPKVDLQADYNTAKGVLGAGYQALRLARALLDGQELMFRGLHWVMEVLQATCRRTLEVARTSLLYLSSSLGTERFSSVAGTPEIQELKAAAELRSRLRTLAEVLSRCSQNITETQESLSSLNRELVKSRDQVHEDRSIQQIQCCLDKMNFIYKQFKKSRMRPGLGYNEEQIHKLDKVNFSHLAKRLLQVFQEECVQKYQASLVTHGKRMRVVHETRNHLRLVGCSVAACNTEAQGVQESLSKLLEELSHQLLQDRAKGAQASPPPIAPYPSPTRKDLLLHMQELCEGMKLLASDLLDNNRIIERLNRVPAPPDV

Cc1nn(CC(F)(F)F)cc1Nc1ncc(C2CC2)c(NCCc2c[nH]cn2)n1
remaining activity (radiometric; 1 µM): 95%

COc1cc(Nc2cnc(C#N)c(O[C@H](C)CN(C)C)n2)ncc1-c1cnn(C)c1
remaining activity (radiometric; 1 µM): 78%

c1cc(CN2CCOCC2)cc(Nc2ncc(C3CC3)c(NCCc3c[nH]cn3)n2)c1
remaining activity (radiometric; 1 µM): 55%

FC(F)c1nc2ccccc2n1-c1nc(N2CCOCC2)nc(N2CCOCC2)n1
remaining activity (10 µM): 84%

CCN(CC)CCNC(=O)c1c(C)[nH]c(/C=C2\C(=O)Nc3ccc(Cl)cc32)c1C
remaining activity (0.5 µM): 29.4%

O=C(NCCCNc1nc(Nc2cccc(NC(=O)N3CCCC3)c2)ncc1C1CC1)C1CCC1
remaining activity (radiometric; 1 µM): 3%

COc1cc(Cl)c(C(=O)N[C@@H](CN[C@H]2CC[C@@H](N)CC2)Cc2ccc(C#N)cc2)cc1-c1ccc(CN[C@H](C)c2ccc(C)cc2)o1
remaining activity (1 µM): 89%

Oc1cccc(-c2nc(N3CCOCC3)c3oc4ncccc4c3n2)c1
remaining activity (10 µM): 85%

CC(C)(C)c1nc2c(s1)c1nc(N)ncc1c1ccc(NS(=O)(=O)c3c(F)cccc3F)c(F)c12
remaining activity (radiometric; 1 µM): 90%

Cc1sc(C(=O)NC2COC2)cc1-n1cc(NC(=O)Nc2c(F)cccc2Cl)cn1
remaining activity (10 µM): 116%

NS(=O)(=O)c1ccc(CNc2nc(Nc3cccc(CN4CCOCC4)c3)ncc2Br)cc1
remaining activity (radiometric; 1 µM): 32%

O=c1cc(-c2cccc3c2Sc2ccccc2S3)oc(N2CCOCC2)c1
remaining activity (0.5 µM): 96.5%

CC(C)(O)[C@H]1CC[C@H](Nc2ccc3ncc(-c4cccc(C(F)(F)F)c4)n3n2)CC1
remaining activity (1 µM): 90.2%

O=c1c2ccccc2[nH]c(=S)n1CCN1CCC(=C(c2ccc(F)cc2)c2ccc(F)cc2)CC1
remaining activity (0.5 µM): 101%

O=C(Nc1cnn(-c2csc(C(=O)NC3COC3)c2)c1)Nc1ccccc1Cl
remaining activity (5 µM): 110%
